TRPC4 inh: blocks the mouse TRPC4 cation channel | Q9QUQ5 | HEK293 TRPC4beta/mu-opioid, DAMGO-evoked Fluo4 calcium flux; hits give low values | B-score at 10 µM | 0.39% of 300,000 active;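 active = B-score over 3 SD under the library average, no early fluorescence shift, positive overall ratio signal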
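Assay system: Stable TRPC4beta/mu-opioid receptor HEK293 cells | Reagent: DAMGO in two steps, submaximal then maximal | Compound dosing: Single concentration per test compound | Signal: Fluo4 Ca2+ flux fluorescence | Evaluation: Per-well B score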
TRPC6 activator: activators of mouse TRPC6 channel; Q61143; HEK293-TRPC6 membrane potential dye fluorescence; hits give high values; B-score at 10 µM; 0.13% of 310,000 active; AID 2550;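 active = B-score of the integrated fluorescence ratio above library mean plus 3 SD, and starting fluorescence ratio within library mean plus 5 SD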;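 also: higher score means more depolarization so channel activation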
Target sequence (Q61143 whole entry, looked up): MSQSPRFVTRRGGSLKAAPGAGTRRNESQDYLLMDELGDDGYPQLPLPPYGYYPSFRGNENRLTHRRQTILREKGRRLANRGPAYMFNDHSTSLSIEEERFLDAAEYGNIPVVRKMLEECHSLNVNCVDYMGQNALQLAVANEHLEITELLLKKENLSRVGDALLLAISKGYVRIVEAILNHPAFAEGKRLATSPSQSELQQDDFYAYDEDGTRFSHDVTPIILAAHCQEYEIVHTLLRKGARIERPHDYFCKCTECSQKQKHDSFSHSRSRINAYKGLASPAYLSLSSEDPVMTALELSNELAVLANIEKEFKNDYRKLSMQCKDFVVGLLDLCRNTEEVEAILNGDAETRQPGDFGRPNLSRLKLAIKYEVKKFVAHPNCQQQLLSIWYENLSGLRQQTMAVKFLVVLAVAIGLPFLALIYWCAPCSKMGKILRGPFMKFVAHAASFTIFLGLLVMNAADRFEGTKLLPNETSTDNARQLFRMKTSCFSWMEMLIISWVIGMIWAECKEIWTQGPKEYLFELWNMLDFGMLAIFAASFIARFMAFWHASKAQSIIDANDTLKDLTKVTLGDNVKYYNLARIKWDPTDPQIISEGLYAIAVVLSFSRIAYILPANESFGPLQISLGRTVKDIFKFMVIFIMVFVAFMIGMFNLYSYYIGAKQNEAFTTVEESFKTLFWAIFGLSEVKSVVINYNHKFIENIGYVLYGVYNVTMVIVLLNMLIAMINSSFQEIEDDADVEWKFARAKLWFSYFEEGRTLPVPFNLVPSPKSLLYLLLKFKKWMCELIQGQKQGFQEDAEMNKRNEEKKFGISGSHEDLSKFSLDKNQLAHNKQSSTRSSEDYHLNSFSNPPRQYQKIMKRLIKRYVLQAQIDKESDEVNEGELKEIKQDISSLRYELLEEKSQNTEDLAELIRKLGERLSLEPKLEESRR
TRPC4 act: activators of mouse TRPC4 channel | B-score at 10 µM | 0.49% of 310,000 active | Q9QUQ5 | HEK293 TRPC4beta/mu-opioid, Fluo4 calcium fluorescence; hits give high values;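 active = B-score above 5 SD of library B-scores, and initial fluorescence ratio not above library mean plus 5 SD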;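 also: positive B-score marks a calcium rise read as TRPC4 activation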
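Test system: HEK293 cells stably co-expressing mouse TRPC4beta and mu-opioid receptor | Schedule: Fluo4 dye loading 45 min at room temperature, 110 s recording | Measured by: Kinetic Fluo4 calcium fluorescence, 5 s baseline at 1 Hz | Evaluation: B score of integrated ratio | Controls: Buffer (low) and maximal DAMGO (high)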
TRPC4 PAM: allosteric potentiators of mouse TRPC4 channel. Q9QUQ5. HEK293 TRPC4beta/mu-opioid, DAMGO EC20, Fluo-4 Ca2+ flux; hits give high values. B-score at 10 µM. 0.42% of 310,000 active. AID 2227;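 active = B-score of calcium response area above 5 SD of library B-scores, with initial fluorescence ratio within 5 SD of library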;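 also: B-score of integrated fluorescence ratio over time as area under calcium response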
TRPC6 inh: inhibitors of mouse TRPC6 channel | Q61143 | B-score at 10 µM | HEK293-TRPC6, membrane potential dye, ACh-evoked depolarization; hits give low values | AID 2553 | 1.1% of 310,000 active;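 active = B-score under library mean minus 3 SD, initial fluorescence not abnormally high, positive integrated signal ratio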;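 also: B-score derived from integrated fluorescence ratio over the kinetic read; more negative B-score means stronger inhibition of depolarization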
TRPC4 spec 2: second selectivity test of TRPC6 inhibitors: effect on mouse TRPC4. HEK293 TRPC4/MOR, membrane potential dye fluorescence; channel activated by saturating DAMGO dose. AID 2776. 42% of 920 active. inhibition, % at 10 µM. shares compounds with TRPC6 inh;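 active = compounds whose fluorescence signal differed from control wells by over 3 SD, either direction, in both duplicate plates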
TRPC4 spec: tests whether TRPC6 inhibitors also affect mouse TRPC4; shares compounds with TRPC6 inh; HEK293 TRPC4/mu-opioid, membrane potential fluorescence; activity change, negative = inhibition, % at 10 µM; 61% of 920 active;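 active = rise or fall in signal beyond 3 SD of buffer-only wells in both replicate plates, either sign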;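 also: integrated kinetic ratio of fluorescence range over baseline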
HEK293 MPD ctr 2-1: second counter-screen for TRPC6 inhibitors: parental HEK293 cells | shares compounds with TRPC6 inh | parental HEK293 membrane potential dye fluorescence; maximal acetylcholine challenge after compound addition | signal change vs control, % at 10 µM | 31% of 920 active;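 active = membrane potential signal moving either way by over 3 SD of the maximum-effect control, in both duplicate plates, meaning non-specific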
HEK293 MPD ctr-1: checks TRPC6 inhibitor effects in parental HEK293 cells; parental HEK293 membrane potential dye fluorescence; 60% of 920 active; membrane potential signal change, % at 10 µM; shares compounds with TRPC6 inh; AID 2780;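 active = membrane potential signal shifting up or down by more than 3 SD of buffer-only wells, on both duplicate plates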
HEK293 MPD ctr-2: checks TRPC6 modulator effects in parental HEK293 cells; shares compounds with TRPC6 inh; membrane potential dye fluorescence; membrane potential signal change, % at 10 µM; 51% of 2,400 active; AID 488924;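 active = membrane potential signal moves up or down beyond 5 SD from buffer-only wells, on both duplicate plates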
HEK293 MPD ctr 2-2: parental HEK293 nonspecific activity of TRPC6 modulators, second screen; shares compounds with TRPC6 inh; membrane potential dye fluorescence; after compound, maximal acetylcholine stimulation; inhibition, % at 10 µM; 14% of 2,400 active;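 active = membrane potential signal drops by more than 5 SD from the mean control signal, in both duplicate plates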;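 also: plate controls were acetylcholine ECmax control wells for no effect and buffer only wells for full effect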
TRPC4 ctr mod: selectivity of TRPC6 modulators against mouse TRPC4 | percent change from control (negative = decrease, positive = increase), % at 10 µM | shares compounds with TRPC6 inh | HEK293 TRPC4/mu-opioid, membrane potential fluorescence | 69% of 2,400 active;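 active = membrane potential signal moved up or down beyond 5 SD of buffer control wells, in both duplicate plates, actives on both sides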;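 also: plate controls were assay buffer wells for no effect and DAMGO maximal-effect wells for full effect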
TRPC4/MOR inh 2: second selectivity test of TRPC6 modulators against mouse TRPC4 | shares compounds with TRPC6 inh | HEK293 TRPC4/mu-opioid, membrane potential dye fluorescence; stimulated with maximal-effect DAMGO | inhibition, % at 10 µM | 55% of 2,400 active | AID 488928;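 active = drop in membrane potential signal beyond 5 SD of the control wells in both duplicate plates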;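 also: TRPC4 counter screen for TRPC6 hits run under conditions tuned for TRPC6 not TRPC4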
TRPC6 inh conf: mouse TRPC6 inhibitor confirmation; shares compounds with TRPC6 inh; HEK293-TRPC6, membrane potential dye, ACh-evoked depolarization; inhibition, % at 10 µM; 43% of 3,300 active; AID 488960;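 active = fluorescence ratio falls more than 5 SD below the full-stimulation control mean, in both duplicate runs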;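 also: integrated fluorescence ratio of peak minus minimum over baseline after agonist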
TRPC6 act confirm: confirmation of mouse TRPC6 activators; shares compounds with TRPC6 inh; HEK293-TRPC6 membrane potential dye fluorescence, FDSS; activation, % at 10 µM; 11% of 2,800 active; AID 488961;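 active = ratio signal rise beyond 5 SD above unstimulated control wells' mean, seen in both duplicate runs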;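 also: plate controls were buffer EC0 wells for no effect and acetylcholine ECmax response for full effect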
Numbers without * were called inactive; i = inactive; . = not tested or not shown; + = active, no number. The list is not random: actives were taken first. Their share in the collection is about 2.3%.

SMILES	TRPC4 inh	TRPC6 activator	TRPC4 act	TRPC4 PAM	TRPC6 inh	HEK293 MPD ctr-2	HEK293 MPD ctr 2-2	TRPC4 ctr mod	TRPC4/MOR inh 2	TRPC6 inh conf	TRPC6 act confirm	others
C(=N\Nc1ncnc2sc3c(c12)CCC3)/c1ccncc1	i	i	i	i	i	.	.	.	.	.	.
CCOC(=O)c1cnc2c(C)cccc2c1NCCCN1CCOCC1	i	i	i	i	-6.8*	.	.	.	.	i	i	TRPC4 spec 2=58%*;TRPC4 spec=i;HEK293 MPD ctr 2-1=-31%*;HEK293 MPD ctr-1=i
CC(=O)C1=C(C)Nc2ncnn2C1c1cccc(Br)c1 (configuration not stated)	i	i	i	i	i	.	.	.	.	.	.
CC1CN(c2ccc([N+](=O)[O-])c(NCCOc3ccccc3)c2)CCN1 (configuration not stated)	i	i	i	i	-7.3*	.	.	.	.	i	i	TRPC4 spec 2=i;TRPC4 spec=-11%*;HEK293 MPD ctr 2-1=i;HEK293 MPD ctr-1=-142%*
CCN(CC)CCNc1nc2cc(OC)c(OC)cc2c2nc(-c3ccccc3)nn12	i	i	i	i	-12*	.	.	.	.	76%*	i	TRPC4 spec 2=38%*;TRPC4 spec=-33%*;HEK293 MPD ctr 2-1=32%*;HEK293 MPD ctr-1=-384%*
COc1ccc(OC)c(/C=N/NC(=O)Cn2ccnc2C)c1	i	14*	i	i	-10*	i	i	i	i	80%*	186%*
CCCc1cc(=O)oc2cc(C)cc(OCC(=O)NCc3ccncc3)c12	i	i	i	i	i	.	.	.	.	.	.
CCN(CC)CCCCNc1ncc2cc(-c3cc(OC)cc(OC)c3)c(NC(=O)NC(C)(C)C)nc2n1	i	i	i	i	-5.5*	i	i	i	43%*	54%*	i
O=C(O)Cc1cc(C(=O)Nc2ccc(Br)cc2)sc1-c1ccccc1	i	i	i	i	i	.	.	.	.	.	.
CCSc1nsc(NC(=O)Nc2ccccc2F)n1	i	i	i	i	i	.	.	.	.	.	.
Cc1cc([N+](=O)[O-])c(C)cc1-c1ccc(/C=N/n2cnnc2)o1	i	i	i	i	-5.8*	-108%*	i	-23%*	34%*	i	i
COc1ccc(OC)c(NC(=O)CSc2nc(=O)n(CCN3CCOCC3)c3c2CCCC3)c1	i	i	i	i	i	.	.	.	.	.	.
CC(C)(C)C1CCC(=NNC(=O)c2ccco2)CC1 (configuration not stated)	i	i	i	i	i	.	.	.	.	.	.
CCOC(=O)N1CCN(C(=S)NC(=O)C23CC4CC(CC(C4)C2)C3)CC1	i	i	i	i	-5*	i	i	i	i	i	i
CN1CCC(=O)N([C@H](CSc2ccccc2)Cc2ccccc2)CC1	i	i	i	i	i	.	.	.	.	.	.
COc1ccc(O)c(C(=O)C2c3ccccc3C(=O)N2c2ccc(C)cc2)c1 (configuration not stated)	i	i	i	i	i	.	.	.	.	.	.
Nc1ccc(/C=C/C(=O)c2ccco2)cc1	i	25*	i	i	-8.4*	722%*	+	92%*	52%*	80%*	199%*
CCNC(=S)Nc1ccc(Cl)c([N+](=O)[O-])c1	i	i	i	i	i	.	.	.	.	.	.
CC1CCN(CC(C)CNC(=O)c2cc(-c3ccccn3)nc3ccccc23)CC1 (configuration not stated)	i	i	i	i	-8.6*	.	.	.	.	i	i	TRPC4 spec 2=70%*;TRPC4 spec=i;HEK293 MPD ctr 2-1=208%*;HEK293 MPD ctr-1=i
CCCn1nc(C(=O)NNC(=O)C2CSC3(C)CCC(=O)N23)c2ccccc2c1=O (configuration not stated)	i	i	i	i	i	.	.	.	.	.	.
CCCOc1ccc(C(=O)NNC(=S)NC(=O)c2ccccc2[N+](=O)[O-])cc1	i	i	i	i	i	.	.	.	.	.	.
CN(C)CCCN(C(=O)c1ccc(Br)s1)c1nc2cc3c(cc2s1)OCCO3	i	i	63*	i	-6.4*	i	i	-14%*	82%*	60%*	i
Cc1ccnc(NC(=O)C(C)N2C(=O)c3ccccc3S2(=O)=O)c1 (configuration not stated)	i	i	i	i	i	.	.	.	.	.	.
Cc1c(CCOC(=O)C2C3CC4CC(C3)CC2C4)sc[n+]1CC(=O)c1ccc(Br)cc1 (configuration not stated)	i	i	i	i	i	.	.	.	.	.	.
COc1ccc(C2/C(=C(\O)c3ccc4c(c3)OCCO4)C(=O)C(=O)N2Cc2cccnc2)cc1 (configuration not stated)	i	i	i	i	i	.	.	.	.	.	.
SMILES	TRPC4 inh	TRPC6 activator	TRPC4 act	TRPC4 PAM	TRPC6 inh	HEK293 MPD ctr-2	HEK293 MPD ctr 2-2	TRPC4 ctr mod	TRPC4/MOR inh 2	TRPC6 inh conf	TRPC6 act confirm	others
CCOC(=O)CCCn1ncn2c(cc3occc32)c1=O	i	i	i	i	i	.	.	.	.	.	.
CCOC(=O)N1CCN(C(=O)c2ccc(N(C)S(=O)(=O)c3ccc(C)cc3)cc2)CC1	i	i	i	i	i	.	.	.	.	.	.
Fc1ccc(CNC2CCN(Cc3ccccc3)CC2)cc1	i	i	i	i	i	.	.	.	.	.	.
O=C(Cc1ccc(Br)cc1)Nc1ccccc1Sc1ccccc1	i	i	i	i	i	.	.	.	.	.	.
Cc1cc(C(=O)N/N=C/c2c(C)[nH]n(-c3ccccc3)c2=O)n[nH]1	i	i	i	i	-7.9*	.	.	.	.	i	i	TRPC4 spec 2=i;TRPC4 spec=-23%*;HEK293 MPD ctr 2-1=i;HEK293 MPD ctr-1=-328%*
Cc1cc(/C=C2\SC(=S)NC2=O)c(C)[nH]1	i	27*	i	i	-6.4*	782%*	+	107%*	42%*	i	164%*
CC(=O)NCC1CCCN(Cc2cn(-c3ccccc3)nc2-c2ccc3c(c2)OCO3)C1 (configuration not stated)	i	i	i	i	i	.	.	.	.	.	.

Screening data (PubChem)
